# Source: ChEMBL document CHEMBL4382215, “Synthesis of new ent-labdane diterpene derivatives from andrographolide and evaluation of their anti-inflammatory activities” (Eur J Med Chem, 2019)
# The source made the active and inactive calls. The calls are words filed in the database; no cut-off is given here.
# Columns and labels:
# RAW264.7 [1] = test: Antiinflammatory activity in mouse RAW264.7 cells assessed as inhibition of LPS-induced nitric oxide production preincubated for 3 hrs followed by LPS addition and measured after 24 hrs by griess assay; type: functional, cell-based
# Procedure, shortened: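 RAW264.7 cells in 96-well plates were exposed to compounds over 0–100 µM for 3 h, then to LPS 1 µg/mL for 24 h. Controls were DMSO without LPS (vehicle) and DMSO with LPS (model). Nitrite in the medium was read with Griess reagent at 540 nm. Percent inhibition was calculated and IC50 derived; hydrocortisone was the positive control.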
# [2] = target: Transcription factor p65 (Mus musculus) (UniProt Q04207); test: Inhibition of LPS-induced NFkappaB p65 nuclear translocation in mouse RAW264.7 cells at 10 uM preincubated for 2 hrs followed by LPS-stimulation and measured after 12 hrs by DAPI staining based immunofluorescence microscopic analysis; type: cell-based
# Chain of Transcription factor p65 (Mus musculus) (Q04207 whole entry): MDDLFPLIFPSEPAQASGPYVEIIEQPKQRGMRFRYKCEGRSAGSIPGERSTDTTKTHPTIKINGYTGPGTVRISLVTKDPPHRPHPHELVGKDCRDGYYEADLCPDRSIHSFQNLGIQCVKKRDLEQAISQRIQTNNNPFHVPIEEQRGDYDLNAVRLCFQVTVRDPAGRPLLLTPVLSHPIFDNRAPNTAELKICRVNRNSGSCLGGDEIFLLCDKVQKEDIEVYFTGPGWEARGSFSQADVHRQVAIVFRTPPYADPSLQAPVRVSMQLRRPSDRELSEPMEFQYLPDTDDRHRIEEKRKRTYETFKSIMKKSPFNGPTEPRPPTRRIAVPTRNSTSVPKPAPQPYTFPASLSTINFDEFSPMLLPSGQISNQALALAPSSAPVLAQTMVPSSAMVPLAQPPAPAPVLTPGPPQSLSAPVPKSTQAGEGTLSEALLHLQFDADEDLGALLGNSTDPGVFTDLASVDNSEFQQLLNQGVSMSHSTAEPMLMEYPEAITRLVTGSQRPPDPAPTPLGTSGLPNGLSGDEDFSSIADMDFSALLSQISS
# Procedure, shortened: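 Cells grown in glass chambers were pretreated with DMSO or compound for 2 h, then given LPS 1 µg/mL for 12 h. They were fixed in 4% paraformaldehyde for 15 min, permeabilized with 0.25% Triton X-100, and labelled with p65 antibody plus AlexaFluor488 secondary. Nuclei were stained with DAPI at 37 °C for 30 min in the dark, and cells were imaged by fluorescence microscopy.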
# RAW264.7 [3] = test: Antiinflammatory activity in mouse RAW264.7 cells assessed as inhibition of LPS-induced iNOS expression at 5 to 20 uM preincubated for 3 hrs followed by LPS addition and measured after 24 hrs by Western blot analysis; type: functional
# Procedure, shortened: (§1)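 RAW264.7 cells in 6-well plates were pretreated as for ELISA, then given LPS 1 µg/mL for 24 h and lysed with protease inhibitors. 30 µg total protein was run on 10% SDS-PAGE and blotted to nitrocellulose, blocked in 5% skim milk, and probed overnight at 4 °C. Primary antibodies were iNOS 1:200; COX-2, NF-κB, IκBα and p-IκBα 1:2000; β-actin 1:2000 as reference. Detection used HRP secondary and ECL; data from ≥3 independent experiments.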
# RAW264.7 [4] = test: Antiinflammatory activity in mouse RAW264.7 cells assessed as inhibition of LPS-induced IL1beta production preincubated for 3 hrs followed by LPS addition and measured after 24 hrs by ELISA; type: functional, cell-based
# Procedure, shortened: (§2)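 Cells in 96-well plates were pretreated with DMSO or compound at 5, 10 and 20 µM for 3 h, then stimulated with LPS 1 µg/mL for 24 h. IL-1β and IL-6 in the medium were quantified by commercial ELISA, with OD read at […]. Results are mean ± SD of at least three independent experiments.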
# RAW264.7 [5] = test: Inhibition of LPS-induced IkappaBalpha expression in mouse RAW264.7 cells at 5 to 20 uM preincubated for 3 hrs followed by LPS addition and measured after 24 hrs by Western blot analysis; type: functional, cell-based; procedure, shortened: as §1
# [6] = target: T1, NF-kappa-B inhibitor alpha (Mus musculus) (UniProt Q9Z1E3); test: Inhibition of LPS-induced IkappaBalpha phosphorylation in mouse RAW264.7 cells at 5 to 20 uM preincubated for 3 hrs followed by LPS addition and measured after 24 hrs by Western blot analysis; type: cell-based; procedure, shortened: as §1
# T1 sequence (whole entry): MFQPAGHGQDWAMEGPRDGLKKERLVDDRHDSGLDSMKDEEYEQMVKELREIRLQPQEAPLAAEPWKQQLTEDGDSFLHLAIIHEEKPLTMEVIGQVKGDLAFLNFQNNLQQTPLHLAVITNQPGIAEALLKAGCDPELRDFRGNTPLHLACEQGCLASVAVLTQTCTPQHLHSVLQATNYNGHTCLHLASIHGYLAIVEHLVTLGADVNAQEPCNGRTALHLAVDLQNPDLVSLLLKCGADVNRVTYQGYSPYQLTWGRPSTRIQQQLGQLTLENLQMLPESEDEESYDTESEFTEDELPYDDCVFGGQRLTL
# RAW264.7 [7] = test: Inhibition of LPS-induced NFkappaB expression in mouse RAW264.7 cells at 5 to 20 uM preincubated for 3 hrs followed by LPS addition and measured after 24 hrs by Western blot analysis; type: functional, cell-based; procedure, shortened: as §1
# RAW264.7 [8] = test: Antiinflammatory activity in mouse RAW264.7 cells assessed as inhibition of LPS-induced IL6 production preincubated for 3 hrs followed by LPS addition and measured after 24 hrs by ELISA; type: functional, cell-based; procedure, shortened: as §2
# RAW264.7 [9] = test: Antiinflammatory activity in mouse RAW264.7 cells assessed as inhibition of LPS-induced COX2 expression at 5 to 20 uM preincubated for 3 hrs followed by LPS addition and measured after 24 hrs by Western blot analysis; type: functional, cell-based; procedure, shortened: as §1
# RAW264.7 [10] = test: Cytotoxicity against mouse RAW264.7 cells assessed as effect on cell viability at 3.125 to 100 uM after 24 hrs by CCK8 assay; type: cell-based; conditions: raw264.7, 24 h
# Procedure, shortened: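 Cells were grown in DMEM with 10% FBS and penicillin/streptomycin at 37 °C, 5% CO2. For the assay they were seeded at 5×10^4 cells/well and exposed in serum-free medium to a range of compound concentrations for 24 h, with DMSO as vehicle. Viability was read by CCK-8, in triplicate.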
SMILES,IC50 (RAW264.7 [1]) [µM],also measured
C=C1CCC2[C@](C)(CO)[C@H](O)CC[C@@]2(C)[C@@H]1CCOc1ccccc1O (stereo partly drawn),47.7,–
C=C1CCC2[C@](C)(CO)[C@H](O)CC[C@@]2(C)[C@@H]1CCOc1cccc2ccccc12 (stereo partly drawn),44.7,–
C=C1CCC2[C@](C)(CO)[C@H](O)CC[C@@]2(C)[C@@H]1CCOC(=O)c1ccc([N+](=O)[O-])cc1 (stereo partly drawn),37.3,–
C=C1CCC2[C@](C)(CO)[C@H](O)CC[C@@]2(C)[C@@H]1CCOc1ccc(C(C)(C)C)cc1 (stereo partly drawn),35.8,–
C=C1CCC2[C@](C)(CO)[C@H](O)CC[C@@]2(C)[C@@H]1CCOC(=O)c1cccnc1 (stereo partly drawn),> 50,–
C=C1CC[C@@H]2[C@](C)(CO)[C@H](O)CC[C@@]2(C)[C@@H]1C/C=C1/C(=O)OC[C@H]1O [ANDROGRAPHOLIDE],8.81,–
C=C1CCC2[C@](C)(CO)[C@H](O)CC[C@@]2(C)[C@@H]1CCOc1ccc([N+](=O)[O-])cc1 (stereo partly drawn),3.38,inhibition [2]: Active; inhibition (INH) (RAW264.7 [3]): 100%; inhibition (RAW264.7 [4]): Dose-dependent effect; inhibition (RAW264.7 [5]): Active; inhibition [6]: Active; inhibition (RAW264.7 [7]): Active; inhibition (RAW264.7 [8]): Dose-dependent effect; inhibition (RAW264.7 [9]): Active; Activity (RAW264.7 [10]): Non-Toxic
C=C1CCC2[C@](C)(CO)[C@H](O)CC[C@@]2(C)[C@@H]1CCn1cnc2c(N)ncnc21 (stereo partly drawn),> 100,–
C=C1CCC2[C@](C)(CO)[C@H](O)CC[C@@]2(C)[C@@H]1CCOc1ccc2oc(-c3ccccc3)cc(=O)c2c1 (stereo partly drawn),> 100,–
C=C1CCC2[C@](C)(CO)[C@H](O)CC[C@@]2(C)[C@@H]1CCOc1ccc(-c2cc(=O)c3cc(C)ccc3o2)cc1 (stereo partly drawn),> 100,–
C=C1CCC2[C@](C)(CO)[C@H](O)CC[C@@]2(C)[C@@H]1CCn1cncn1 (stereo partly drawn),> 100,–
C=C1CCC2[C@](C)(CO)[C@H](O)CC[C@@]2(C)[C@@H]1CCOC(=O)c1ccccc1 (stereo partly drawn),> 100,–
C=C1CCC2[C@](C)(CO)[C@H](O)CC[C@@]2(C)[C@@H]1CCn1ccc(=O)[nH]c1=O (stereo partly drawn),> 100,–
C=C1CCC2[C@](C)(CO)[C@H](O)CC[C@@]2(C)[C@@H]1CCn1ccnc1 (stereo partly drawn),> 50,–
C=C1CCC2[C@](C)(CO)[C@H](O)CC[C@@]2(C)[C@@H]1CCOC(=O)c1ccccc1[N+](=O)[O-] (stereo partly drawn),35.2,–
C=C1CCC2[C@](C)(CO)[C@H](O)CC[C@@]2(C)[C@@H]1CCn1c(N)nccc1=O (stereo partly drawn),> 100,–
C=C1CCC2[C@](C)(CO)[C@H](O)CC[C@@]2(C)[C@@H]1CCOc1ccc2ccc(=O)oc2c1 (stereo partly drawn),> 50,–
C=C1CCC2[C@](C)(CO)[C@H](O)CC[C@@]2(C)[C@@H]1CCOc1ccc(Br)cc1 (stereo partly drawn),40.2,–
C=C1CCC2[C@](C)(CO)[C@H](O)CC[C@@]2(C)[C@@H]1CCOc1ccc(Oc2ccccc2)cc1 (stereo partly drawn),12.8,–
